# In ChEMBL document CHEMBL4513216, “Probing the Open Global Health Chemical Diversity Library for Multistage-Active Starting Points for Next-Generation Antimalarials” (ACS Infect Dis, 2020):
# Experiment: Toxicity liver stage against HepG2, at 10uM
# Format: cell-based
# Parameters: test concentration 10 uM, cell line HepG2-A16-CD81EGFP
# Settings: human, HepG2-A16-CD81EGFP cells; read-out: INHIBITION
# How it was run: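 Uninfected HepG2-A16-CD81EGFP cells, 3 × 10^3 per well, 1536-well, plated on prespotted compound at 10 μM final, parasite-free screening media added to match infected plates; puromycin 10 μM positive, DMSO 0.5% negative; run in parallel with 48 h PbLuc assay at 37 °C, 5% CO2; viability by CellTiter-Glo luminescence, normalized to controls.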
row,Structure (SMILES),cytotoxicity at 10 µM [%]
1,NC(=O)C(Cc1ccccc1)NS(=O)(=O)Cc1ccccc1Cl (stereo not drawn),7.56
2,CC(C)CN1CCOC[C@H](Oc2ccc(S(C)(=O)=O)cc2)C1,-1.67
3,Cc1noc2ncnc(N(C)Cc3ccco3)c12,2.57
4,CN(C)CCCn1cnc2cc(NC(=O)c3n[nH]c4c3CCC4)ccc21,-5.3
5,O=C(NCC(O)(c1ccco1)C1CC1)c1ccccc1F (stereo not drawn),-1.16
6,COc1ccccc1OCC(=O)NCC(C)(O)c1ccccc1 (stereo not drawn),-5.37
7,c1cnc(N2C[C@H]3CCC[C@@H](CN4CCCC4)[C@H]3C2)nc1,-4.22
8,CC(=O)N1CCCC2(C1)CN(C(=O)C1CCCCC1)CCO2 (stereo not drawn),2.08
9,CC(=O)N1CCC2(C1)CN(C(=O)C1CCOC1)C2 (stereo not drawn),4.88
10,CC(C)NC(=O)C1CN(C(=O)Cc2cccc(F)c2)CC12CCOCC2 (stereo not drawn),4.58
11,Cc1cccc(CN2CCC3(CCCN(C(=O)CN(C)C)C3)C2=O)n1 (stereo not drawn),-3.49
12,O=c1[nH]nc2nc(N3CCSCC3)ccn12,-13.5
13,O=C(Cn1ccc2c(Cl)cccc21)N1CCC2(CC1)OCCO2,14.2
14,O=C1CC2(CCN(c3nncs3)C2)CN1c1ccccc1 (stereo not drawn),-8.25
15,CC(C)CC(=O)N1CC[C@@H]2[C@H](CC1)N(S(C)(=O)=O)CCS2(=O)=O,-11.4
16,O=C(NCC1CC1)C1CN(C(=O)c2cccs2)CC12CCOCC2 (stereo not drawn),-14
17,Cc1nn(CC(=O)N2CCN(c3ccccc3F)CC2)c(C)c1Cl,-12.6
18,Cc1noc(C)c1C(=O)N1CCC2(CCc3ccccc3C(=O)N2)C1 (stereo not drawn),1.75
19,Cc1cc2ccncc2n1CC1(O)CCN(C(=O)c2cccnc2)CC1,4.18
20,O=C(CC1CCN(c2cccnn2)CC1)NCCO,0.308
21,CC(=O)N1CCCC1c1nc(C)c2c(n1)N(Cc1ccccn1)CCC2 (stereo not drawn),0.711
22,CCCC(=O)N1CCCC(c2ccccn2)C1 (stereo not drawn),0.0858
23,Cc1cnc(-c2nc(O)c3c(n2)CN(C(=O)C2CC2)CC3)cn1,-6.74

row,Structure (SMILES),cytotoxicity at 10 µM [%]
1,Cc1cc(N2CCCC2c2nc(C)cc(CCC(=O)O)n2)ncn1 (stereo not drawn),-17.1
2,COCC(=O)N1CCC(c2cc(C(F)(F)F)c3c(C)noc3n2)CC1,-28
3,O=C(N[C@@H]1CC[C@@H](n2ccnc2)[C@@H]1O)c1cc2c(s1)CCC2,-12.7
4,Cc1cc(-c2cnn(CCNC(=O)c3cnn(C)c3)c2C2CC2)on1,-5.58
5,Cc1ccc(S(=O)(=O)N2CCC(O)(CN(C)C)C2)cc1 (stereo not drawn),-7.02
6,Cc1ccc(O)c(CNc2cccc(OCCF)c2)n1,-3.09
7,Cc1ccc(CN(CCN(C)C)C(=O)Cc2cn3ccccc3n2)o1,-5.1
8,Cc1nnc(CN(C)CC(=O)NC(C)(C)c2ccc(F)cc2)n1C,-4.25
9,CC(NC(=O)CCn1cccn1)c1ccc(-n2ccnn2)cc1 (stereo not drawn),-1.99
10,CC(C)Oc1ccc(CN)c(C(F)(F)F)c1,0.71
11,CCn1nc(C)cc1C(=O)OCC1CC(=O)N(Cc2ccccc2)C1 (stereo not drawn),6.68
12,COc1ccnc(N2CCN(Cc3ncc(C(C)(C)C)o3)CC2)n1,-7.2
13,CN(CC(=O)NS(=O)(=O)c1ccsc1)Cc1ccccc1,-5.1
14,COc1cc(C(=O)NC(C)c2cccs2)cc2c1OCCO2 (stereo not drawn),-18.2
15,Cc1ncccc1C(=O)NCC(C)Oc1ccc(F)cc1 (stereo not drawn),-4.08
16,CN(Cc1cnn(C)c1)C(=O)CCc1ccc2c(c1)OCO2,-2.59
17,N#Cc1ccc(N2CCCN(CCCn3cncn3)CC2)cc1,-8.9
18,O=C(Nc1nc(-c2ccccc2)ns1)N1CC[C@H](O)C1,10.5
19,N#Cc1cc(NC(=O)c2cc[nH]n2)ccc1N1CCC(O)CC1,-0.758
20,O=C1NCCCCC1Sc1n[nH]c(=O)n1C1CC1 (stereo not drawn),5.24
21,Cc1cc(C)n(C2CN(Cc3noc(C4CC4)n3)C2)n1,0.738
22,NC(=O)C1CCN(Cn2nc(-c3ccc(F)cc3)oc2=O)C1 (stereo not drawn),14.6
23,COc1ccc(C(=O)Nc2c(C)nn(C(C)C)c2C)cc1,-3.13

row,Structure (SMILES),cytotoxicity at 10 µM [%]
1,Cc1ccc(NC(=O)c2ccc(CC3CC(=O)NC3=O)cc2)cc1O (stereo not drawn),4.99
2,CC(CC#N)N1CCN(C(=O)OC(C)(C)C)CC1 (stereo not drawn),-2.72
3,O=C(Nc1cn[nH]c1)N(CCCO)C1CCc2ccccc21 (stereo not drawn),-1.74
4,COC(=O)NCCCC(=O)NC1(c2cccc(Cl)c2)CC1,-2.56
5,CCN1CCOC(CNc2nccc(C(F)(F)F)n2)C1 (stereo not drawn),5.31
6,Cn1cc(CCCNC(=O)NCC(O)c2ccsc2)cn1 (stereo not drawn),-5.4
7,COCCCNC(=O)NCc1ccc(N2CCOC(C)C2)nc1 (stereo not drawn),-5.82
8,CN(CCN1CCOC1=O)CC(=O)Nc1cc(F)cc(F)c1,-49.5
9,Cc1nn(C)c(Cl)c1CN1CCN(c2nccs2)C(C)C1 (stereo not drawn),-27.1
10,O=C(c1cc(Cl)c[nH]1)N1CCN(CCc2ccccn2)CC1,19.2
11,CC(NC(=O)N1CCN(c2cccs2)CC1)c1ccncc1 (stereo not drawn),15.8
12,CN1CCN(Cc2cccc(NCc3cc[nH]n3)c2)CC1,11.2
13,Cc1ccccc1C(=O)CN1C(=O)c2ccccc2CS1(=O)=O,-10.1
14,CCc1cnc(CN(C)C2CCN(CCc3ccccn3)C2)o1 (stereo not drawn),-14.2
15,CC(=O)Nc1nc2c(s1)C1(CCN(C)CC1)Nc1ccccc1S2,-14.5
16,CC1(C)CNC(=O)c2nc(-c3nnn[nH]3)[nH]c2C1,-5.69
17,Cc1ccccc1C(CC(=O)NCc1nnc(N)s1)c1ccccc1 (stereo not drawn),13.6
18,CC(C)[C@@H]1CN(Cc2ccccn2)C[C@H]1NS(=O)(=O)N(C)C,-0.869
19,Cc1nc2c(c(N3CCC4(CCCNC4=O)C3)n1)CCC2 (stereo not drawn),-12.8
20,O=C(Cn1cccn1)NCC1CCN(Cc2cc3ccccc3[nH]2)C1 (stereo not drawn),7.11
21,CCc1noc(C)c1C(=O)N1CCC2(CCCN(CC(C)(C)C)C2=O)C1 (stereo not drawn),3.75
22,Cc1cccnc1CNCC1(O)CCCN(CC2CCC2)C1=O (stereo not drawn),-5.51
23,COc1ccc(CCN(C)C(=O)CN2C(=O)OC[C@@H]2C(C)C)cc1OC,-11

row,Structure (SMILES),cytotoxicity at 10 µM [%]
1,CCc1cc(CN(C)C(=O)CN2CC(c3ccccc3)CC2=O)on1 (stereo not drawn),-4.81
2,Cc1nsc(NC(=O)N2CCCC2C)n1 (stereo not drawn),-38.7
3,CCc1nc2c(N3CCC4(CC3)CNC(=O)C4)ncnc2o1,-2
4,CN(C)Cc1nnc(C2CCN(c3nccc(N)n3)CC2)n1C1CC1,-1.99
5,CCCn1c(C)c(CC(=O)NC)c2c1CC(C)(C)CC2=O,-6.05
6,CC(C)N1CCC(NCc2cccnc2N(C)C)CC1,21
7,CCC1CN(C(=O)c2ccccc2N2CCCC2)CCN1C(C)C (stereo not drawn),-9.78
8,CCc1csc(C2CCCN(C(=O)c3cnc[nH]3)C2)n1 (stereo not drawn),1.78
9,CCOc1ccc(Cl)c(C(=O)N2CCN(c3ccncc3)CC2)n1,-5.44
10,CC(Cn1cccn1)NCCCc1nc(-c2cccs2)no1 (stereo not drawn),-9.8
11,CC(C(=O)N1CCCN(c2ccc(C#N)cc2)CC1)n1cccn1 (stereo not drawn),-3.02
12,Cc1noc(C2CCCN(C(=O)CCNc3ncccn3)C2)n1 (stereo not drawn),-8.27
13,CC(C)Cc1nc(CN2CCCC2Cn2cncn2)no1 (stereo not drawn),-8.66
14,CCc1nc(C2CCCN2CCCSC)no1 (stereo not drawn),-6.57
15,Cn1cc(C(=O)CC2CCCN2C(=O)c2ccncc2F)cn1 (stereo not drawn),0.555
16,CC(C(=O)N1CCN(c2ncccn2)CC1)n1cncn1 (stereo not drawn),-1.24
17,CC(=O)N1CCCN(C(=O)C(C)n2cncn2)CC1 (stereo not drawn),-0.227
18,CC(C)c1cc(NC(=O)CN2CCC(C(N)=O)CC2)on1,-6.37
19,Cc1cnn(CC2CN(Cc3csc(C(C)C)n3)CCO2)c1 (stereo not drawn),5.58
20,CN(C)c1cc(CNC(=O)c2ccc(O)nc2)ccn1,-16
21,O=C(c1cccc2c1OCCO2)N1CCCCC1Cn1cccn1 (stereo not drawn),-4.94
22,CCOC(=O)N1CCN(Cc2ccc(OCc3nccn3C)cc2)CC1,-9.34
23,CCc1nc(CN2CCN(C(=O)c3cnccn3)CC2)cs1,-8.92

row,Structure (SMILES),cytotoxicity at 10 µM [%]
1,Cc1ccc(C(=O)Nc2cn[nH]c2)cc1C,0.762
2,CN(CC(=O)N1CCCC1Cn1cccn1)C1CC1 (stereo not drawn),-9.39
3,c1cnn(CCN2CCOC(Cn3cncn3)C2)c1 (stereo not drawn),-0.498
4,CC(NC(=O)NCc1cccnc1N1CCCCC1)c1nccs1 (stereo not drawn),-7.95
5,COc1ccc(C(C)N2CCN(Cc3nccn3C)CC2)cc1Cl (stereo not drawn),-8.31
6,Cc1cccnc1CNc1cc(N2CCCC2CO)ncn1 (stereo not drawn),-10.3
7,CC(C)(C)c1cn2nc(N3CCCC3Cn3cncn3)sc2n1 (stereo not drawn),1.43
8,Cc1ccc(CN(CCCn2ccnc2)Cc2[nH]cnc2C)s1,-22.8
9,O=C(NC1CCCC1)c1cc(C2CCCNC2)n[nH]1 (stereo not drawn),5.27
10,O=C(NCc1cncc2c1CCN(Cc1cccc(F)c1)C2)C1CC1,-8.16
11,CN(C)c1ncc(C2Nc3ccccc3C3=NCCCN32)cn1 (stereo not drawn),-23.2
12,O=S(=O)(c1ccccc1)N1C[C@@H]2COC[C@]2(CN2CCOCC2)C1,2.32
13,O=C(c1ccccc1F)N1C[C@@H]2COC[C@]2(COCc2cccnc2)C1,6.27
14,O=C(c1ccc(F)cc1)N1C[C@@H]2OCCN(c3ncccn3)[C@@H]2C1,-9.55
15,Cc1ccc(CN2Cc3nnn(C)c3C(COCCN(C)C)C2)s1 (stereo not drawn),-7.25
16,O=C(Cc1cccc(F)c1)N1C[C@H]2CN(Cc3ccccn3)C[C@H]2C1,-2.25
17,OC(CN1CCN(Cc2cccnc2)CC1)c1cccs1 (stereo not drawn),-5.62
18,CN(C)C(=O)c1cnc2n1CCN(Cc1ccccc1)C2,7.05
19,c1cc(CN2C[C@H](OCC3CCOCC3)[C@H]3COC[C@H]32)cs1,9.86
20,CSc1ncc(CN2C[C@@H]3CC[C@H]2CN(C2CCOCC2)C3)cn1,-0.943
21,CNC(=O)[C@H]1C[C@H]2CN(Cc3ccc(C)cc3)C[C@@H]1O2,1.82
